ChEMBL document CHEMBL2439990, “Serendipity in drug-discovery: a new series of 2-(benzyloxy)benzamides as TRPM8 antagonists” (Bioorg Med Chem Lett, 2013)

What was measured:
[1] = molecular target: Transient receptor potential cation channel subfamily M member 8 (Homo sapiens, UniProt Q7Z2W7); test: Inhibition of human TRPM8 (unknown origin) expressed in HEK293 cells assessed as inhibition of WS12-induced Ca2+ elevation by FLIPR assay; format: cell-based
Outline: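 IC50 values plus modified Kb values computed from the geometric mean of agonist EC50 and slope. At least three independent experiments.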

[2] = Lipophilicity, log D of the compound at pH 7.4; format: physicochemical; settings: buffer
[3] = Apparent intrinsic clearance in human liver microsomes; format: ADME, Microsome; settings: read-out: CLH(app)
[4] = Half life in DMSO/aqueous buffer assessed as N-(2-(4-(benzyloxy)-3-methoxybenzylamino)ethyl)thiophene-2-carboxamide formation; format: physicochemical
[5] = species on record: Rattus norvegicus; test: Inhibition of rat calcium channel L-site diltiazem binding site at 10 uM

| Structure (SMILES) | IC50 [1] [nM] | Kb [1] [nM] | further results |
| --- | --- | --- | --- |
| CCN(C(=O)c1ccccc1OCc1ccccc1Cl)[C@@H]1CCC[C@H](N)C1 | 29.9 | 13 |  |
| NCCN(Cc1cccs1)C(=O)c1ccccc1OCc1ccccc1 | 1240 | 443 | logD [2]: 1.6; microsomal CLint [3]: 149 µL/min/mg |
| CCN(C(=O)c1ccccc1OCc1ccc(C#N)cc1)C1CCCC(N)C1 (racemic) | 6780 | 4590 |  |
| CCN(C(=O)c1ccccc1OCc1cccc(C#N)c1)C1CCCC(N)C1 (racemic) | 493 | 491 |  |
| CCN(C(=O)c1ccccc1OCc1ccccc1C#N)C1CCCC(N)C1 (racemic) | 1850 | 1250 |  |
| CCN(C(=O)c1ccccc1OCc1ccccc1)[C@H]1CCC[C@@H](N)C1 |  | 1130 |  |
| CCN(C(=O)c1ccccc1OCc1ccccc1)C1CCCNC1 (configuration not stated) |  | 4860 |  |
| CN(C(=O)c1ccccc1OCc1ccccc1)[C@@H]1CCNC1 |  | > 10000 |  |
| COc1cc(CN(CCN)C(=O)c2cccs2)ccc1OCc1ccccc1 |  | 8.4 | t1/2 [4]: < 2 h |
| CCN(C(=O)c1ccncc1OCc1ccccc1)[C@@H]1CCC[C@H](N)C1 (racemic) |  | > 2000 |  |
| O=C1NC(c2cccc([N+](=O)[O-])c2)=CCN1c1ccccc1O [ICILLIN] |  |  | EC50 [1]: 300 nM |
| CCCN(C(=O)c1ccccc1OCc1ccccc1)[C@@H]1CCC[C@H](N)C1 (racemic) | 1230 | 1430 |  |
| O=C(c1ccccc1OCc1ccccc1)N1CCNCC1 |  | > 10000 |  |
| CCN(C(=O)c1ccccc1OCc1ccccc1)[C@@H]1CC[C@@H](N)C1 (racemic) |  | 2600 |  |
| CCN(C(=O)c1ccccc1OCc1cccc(Cl)c1)C1CCCC(N)C1 (racemic) | 96.9 | 96.6 |  |
| CCN(C(=O)c1ccccc1OCc1ccccc1)C1CCNCC1 |  | > 5000 |  |
| COc1ccc(NC(=O)[C@@H]2C[C@H](C)CC[C@H]2C(C)C)cc1 [ACOLTREMON] |  |  | EC50 [1]: 40 nM |
| CCN(C(=O)c1ccccc1OCc1ccccc1C)[C@@H]1CCC[C@H](N)C1 | 15.1 | 12.7 |  |
| CCN(C(=O)c1ccccc1OCc1ccccc1)[C@@H]1CCC[C@@H](N)C1 (racemic) |  | 1400 |  |
| O=C(c1ccccc1OCc1ccccc1)N1C[C@H]2CNC[C@H]2C1 |  | > 10000 |  |
| CN(C(=O)c1ccccc1OCc1ccccc1)[C@@H]1CCC[C@H](N)C1 (racemic) | 3150 | 3670 |  |
| N[C@H]1CCC[C@@H](N(C(=O)c2ccccc2OCc2ccccc2)C2CCC2)C1 (racemic) | 1360 | 794 |  |
| CCN(C(=O)c1ccccc1OCc1ccccc1)[C@@H]1CCC[C@H](NC(C)=O)C1 (racemic) |  | > 5000 |  |

| Structure (SMILES) | IC50 [1] [nM] | Kb [1] [nM] | further results |
| --- | --- | --- | --- |
| CCN(C(=O)c1cnccc1OCc1ccccc1)[C@@H]1CCC[C@H](N)C1 (racemic) |  | > 2000 |  |
| CCN(C(=O)c1ccccc1-c1ccccc1)[C@@H]1CCC[C@H](N)C1 (racemic) |  | > 2000 |  |
| CCN(C(=O)c1ccccc1OCc1ccc(Cl)cc1)[C@H]1CCC[C@@H](N)C1 | 254 | 214 |  |
| N[C@H]1CCC[C@@H](N(CC2CC2)C(=O)c2ccccc2OCc2ccccc2)C1 (racemic) | 593 | 665 |  |
| CCN(C(=O)c1ccccc1OCc1ccc(Cl)cc1)[C@@H]1CCC[C@H](N)C1 | 19.3 | 16.1 | logD [2]: 1.3; microsomal CLint [3]: < 10 µL/min/mg |
| CCN(C(=O)c1ccccc1OCc1ccccc1C)[C@H]1CCC[C@@H](N)C1 | 291 | 246 |  |
| CCN(C(=O)c1ccccc1Cc1ccccc1)[C@@H]1CCC[C@H](N)C1 (racemic) |  | > 2000 |  |
| CCN(C(=O)c1ccccc1OCc1ccccc1)C1CCCC(N)C1 (racemic) |  | < 100 |  |
| CCN(C(=O)c1ccccc1OCc1ccccc1F)[C@@H]1CCC[C@H](N)C1 | 21.1 | 17.8 | logD [2]: 0.7; microsomal CLint [3]: < 8 µL/min/mg |
| NC1CCN(C(=O)c2ccccc2OCc2ccccc2)C1 (configuration not stated) |  | > 10000 |  |
| CCN(C(=O)c1ccccc1OCc1ccccc1)C1CCNC1 (configuration not stated) |  | > 5000 |  |
| CCN(C(=O)c1cccnc1OCc1ccccc1)[C@@H]1CCC[C@H](N)C1 (racemic) |  | > 2000 |  |
| CCN(C(=O)c1ccccc1OCc1ccccc1Cl)[C@H]1CCC[C@@H](N)C1 | 85.4 | 72 |  |
| CCN(C(=O)c1ccccc1COc1ccccc1)[C@@H]1CCC[C@H](N)C1 (racemic) |  | 280 |  |
| CCN(C(=O)c1ccccc1OCc1ccccc1)[C@@H]1CC[C@H](N)C1 (racemic) |  | > 5000 |  |
| NN1CCN(C(=O)c2ccccc2OCc2ccccc2)CC1 |  | > 10000 |  |
| CCN(C(=O)c1ccccc1OCC(C)C)[C@@H]1CCC[C@H](N)C1 (racemic) |  | > 2000 |  |
| CCN(C(=O)c1ccccc1OCc1ccccc1)[C@@H]1CCC[C@H](N)C1 | 76.2 | 56.3 | inhibition [5]: 61%; logD [2]: 0.6; microsomal CLint [3]: < 8 µL/min/mg |
| COc1cc(CN(CCN)C(=O)O[C@@H](C)c2ccccc2)ccc1OCc1ccccc1 |  | 7.8 |  |
| N[C@H]1CCC[C@@H](N(C(=O)c2ccccc2OCc2ccccc2)C2CC2)C1 (racemic) | 2010 | 2250 |  |
| CCN(C(=O)c1ccccc1OCc1ccccc1F)[C@H]1CCC[C@@H](N)C1 | 435 | 367 |  |
| CC(C)N(C(=O)c1ccccc1OCc1ccccc1)[C@@H]1CCC[C@H](N)C1 (racemic) | 8780 | 5130 |  |
| CCCCN(C(=O)c1ccccc1OCc1ccccc1)[C@@H]1CCC[C@H](N)C1 (racemic) | 1400 | 1560 |  |
